# Measured values: ChEMBL document CHEMBL1135733, “6-Sulfonylchromenes as highly potent K(ATP)-channel openers” (J Med Chem, 2002)
# Assays:
# [1] = target: ATP-binding cassette sub-family C member 9 (Rattus norvegicus) (UniProt Q63563); test: Binding affinity to the sulfonylurea receptor 2A (SUR2A) in purified membranes of rat-heart myocytes; assay type: cell membranes
# [2] = target: ATP-binding cassette sub-family C member 9 (Rattus norvegicus) (UniProt Q63563); test: Binding affinity towards Sulfonylurea receptor 2B (SUR2B) in cultured rat aortic smooth muscle cells (SMC)
# [3] = species on record: Rattus norvegicus; test: Difference between the pEC50 values in rat aorta and trachea as an indicator of selectivity; assay type: functional
# [4] = species on record: Rattus norvegicus; test: Maximum level of relaxation of aortic rings measured as percentage of basal tension.; assay type: functional; settings: Aorta
# In short: (§1)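 Isolated rat aortic rings at 5 mN resting force in supplemented Krebs solution, 32.5 °C, equilibrated 2 h with two test contractures; cumulative concentration-effect curves, effects as % of basal force (100% relaxation) vs maximum force (0%). pEC50 by linear extrapolation at half-maximal effect; Emax as % of basal tension; mean ± SEM, n = 4–6; paired time controls.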
# [5] = species on record: Rattus norvegicus; test: Maximum level of relaxation of tracheal strips measured as percentage of basal tension; assay type: functional; settings: Trachea
# In short: (§2)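 Rat tracheal strips at 10 mN resting force in supplemented Krebs solution, 32.5 °C, equilibrated 2 h with two test contractures; concentration-effect curves, effects as % of basal force (100% relaxation) vs maximum force (0%). pEC50 by linear extrapolation at half-maximal effect; Emax as % of basal tension; mean ± SEM, n = 4–6; paired time controls.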
# [6] = species on record: Rattus norvegicus; test: Dilator activity expressed as potency for relaxation of Aortic rings precontracted with 25 mM K; assay type: functional; in short: as §1
# [7] = species on record: Rattus norvegicus; test: Dilator activity expressed as potency for relaxation of Tracheal strips percontracted with 0.6 uM carbachol; assay type: functional; in short: as §2
# Sequence of ATP-binding cassette sub-family C member 9 (Rattus norvegicus) (Q63563 whole entry): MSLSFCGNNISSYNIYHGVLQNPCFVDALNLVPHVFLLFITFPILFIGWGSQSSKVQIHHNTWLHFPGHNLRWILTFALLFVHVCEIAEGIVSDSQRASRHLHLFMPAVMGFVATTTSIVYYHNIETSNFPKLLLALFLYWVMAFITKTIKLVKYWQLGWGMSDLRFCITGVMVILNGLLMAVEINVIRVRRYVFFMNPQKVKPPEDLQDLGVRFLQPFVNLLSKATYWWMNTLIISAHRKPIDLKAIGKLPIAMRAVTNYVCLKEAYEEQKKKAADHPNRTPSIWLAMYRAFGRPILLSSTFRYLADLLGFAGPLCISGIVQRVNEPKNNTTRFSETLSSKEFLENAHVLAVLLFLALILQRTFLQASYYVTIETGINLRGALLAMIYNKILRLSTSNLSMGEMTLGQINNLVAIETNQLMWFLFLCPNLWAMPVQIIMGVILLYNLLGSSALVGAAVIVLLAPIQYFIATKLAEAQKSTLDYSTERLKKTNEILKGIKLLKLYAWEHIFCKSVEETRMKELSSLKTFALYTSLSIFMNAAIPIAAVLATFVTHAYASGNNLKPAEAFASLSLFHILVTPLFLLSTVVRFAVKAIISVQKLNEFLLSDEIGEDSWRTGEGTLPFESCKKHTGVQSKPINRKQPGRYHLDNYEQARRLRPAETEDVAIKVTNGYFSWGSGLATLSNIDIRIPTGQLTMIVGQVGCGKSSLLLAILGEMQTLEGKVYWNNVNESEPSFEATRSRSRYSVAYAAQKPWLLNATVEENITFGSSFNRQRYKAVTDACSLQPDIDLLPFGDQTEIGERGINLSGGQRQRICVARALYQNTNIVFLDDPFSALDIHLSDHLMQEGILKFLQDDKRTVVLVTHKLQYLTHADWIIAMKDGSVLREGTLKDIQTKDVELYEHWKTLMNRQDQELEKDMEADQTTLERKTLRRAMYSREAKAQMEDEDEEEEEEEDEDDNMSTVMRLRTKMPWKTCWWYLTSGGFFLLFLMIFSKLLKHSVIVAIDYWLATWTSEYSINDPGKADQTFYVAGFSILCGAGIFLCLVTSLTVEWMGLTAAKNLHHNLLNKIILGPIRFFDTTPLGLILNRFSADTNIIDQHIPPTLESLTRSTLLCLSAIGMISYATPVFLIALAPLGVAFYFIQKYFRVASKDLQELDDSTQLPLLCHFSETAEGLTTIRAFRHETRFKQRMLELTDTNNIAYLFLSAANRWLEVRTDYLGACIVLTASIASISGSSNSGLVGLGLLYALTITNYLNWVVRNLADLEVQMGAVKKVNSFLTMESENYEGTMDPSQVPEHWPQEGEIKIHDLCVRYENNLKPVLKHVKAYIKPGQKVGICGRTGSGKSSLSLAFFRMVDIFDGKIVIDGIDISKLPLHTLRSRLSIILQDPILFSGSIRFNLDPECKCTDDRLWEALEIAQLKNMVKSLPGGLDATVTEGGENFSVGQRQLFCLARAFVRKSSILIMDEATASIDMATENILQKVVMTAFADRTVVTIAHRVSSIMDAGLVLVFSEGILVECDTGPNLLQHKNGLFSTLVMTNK
SMILES,pKD [1],pKD [2],Delta pEC50 [3],EC50 [6],EC50 [7],pKD ([2]; tested as the 2H-labelled form),pKD ([1]; tested as the 2H-labelled form),Emax [4],Emax [5]
CC1(C)C=C(n2ccccc2=O)c2cc(S(=O)(=O)NC(=O)NC3CCCCC3)ccc2O1,5.25,–,–,–,–,–,–,–,–
CC1(C)C=C(n2ccccc2=O)c2cc(S(=O)(=O)Nc3ccc(Br)cc3)ccc2O1,5.77,6.65,–,–,–,–,–,–,–
CC1(C)C=C(n2ccccc2=O)c2cc(S(=O)(=O)N3CCOCC3)ccc2O1,6.44,6.73,0.85,85.1 nM,603 nM,–,–,75.5%,85.1%
CC1(C)C=C(n2ccccc2=O)c2cc(S(=O)(=O)NCc3ccccc3)ccc2O1,5.28,6,0.4,525 nM,1320 nM,–,–,71.1%,77.5%
CCN(CC)S(=O)(=O)c1ccc2c(c1)C(n1ccccc1=O)=CC(C)(C)O2,6.45,6.94,–,–,–,–,–,–,–
CC1(C)C=C(n2ccccc2=O)c2cc(S(=O)(=O)Nc3ccc([N+](=O)[O-])cc3)ccc2O1,5.35,5.8,0.69,2090 nM,10200 nM,–,–,82.2%,75.6%
CC1(C)C=C(n2ccccc2=O)c2cc(S(=O)(=O)NCCO)ccc2O1,6.16,6.34,0.96,110 nM,1000 nM,–,–,95.5%,87.9%
CC1(C)C=C(n2ccccc2=O)c2cc(S(=O)(=O)NC3CCCC3)ccc2O1,5.85,6.27,–,–,–,–,–,–,–
CC1(C)C=C(n2ccccc2=O)c2cc(S(=O)(=O)Nc3ccccc3F)ccc2O1,7.63,7.96,–,–,–,–,–,–,–
COc1ccc(NS(=O)(=O)c2ccc3c(c2)C(n2ccccc2=O)=CC(C)(C)O3)cc1,6.27,6.61,0.62,117 nM,490 nM,–,–,77.9%,84.2%
CC1(C)C=C(n2ccccc2=O)c2cc(S(=O)(=O)F)ccc2O1,7.83,8.01,1.3,4.79 nM,93.3 nM,–,–,84.4%,90.5%
CC1(C)C=C(n2ccccc2=O)c2cc(S(=O)(=O)Nc3ccccc3Br)ccc2O1,6.86,7.64,–,–,–,–,–,–,–
CC1(C)C=C(n2ccccc2=O)c2cc(S(=O)(=O)NC(=O)Nc3ccccc3)ccc2O1,5.5,–,0.85,1410 nM,10000 nM,–,–,90.8%,99.5%
CC1(C)C=C(n2ccccc2=O)c2cc(S(=O)(=O)Nc3ccc(C#N)cc3)ccc2O1,5.5,6.12,0.72,263 nM,1380 nM,–,–,84%,90.8%
CC(C)NS(=O)(=O)c1ccc2c(c1)C(n1ccccc1=O)=CC(C)(C)O2,5.18,5.08,0.46,676 nM,1950 nM,–,–,76.9%,94.8%

# More lines, main results first:
pKD [1],pKD [2],Delta pEC50 [3],EC50 [6],EC50 [7],pKD ([2]; tested as the 2H-labelled form),pKD ([1]; tested as the 2H-labelled form),SMILES,Emax [4],Emax [5]
7.69,7.87,0.75,1.74 nM,9.77 nM,–,–,CN(c1ccccc1)S(=O)(=O)c1ccc2c(c1)C(n1ccccc1=O)=CC(C)(C)O2,64.2%,86.5%
7.57,8.15,1.05,2.4 nM,26.9 nM,–,–,CC1(C)Oc2ccc(S(=O)(=O)c3ccccc3)cc2[C@@H](N2CCCC2=O)[C@@H]1O [RILMAKALIM],81.2%,78.5%
6.5,6.94,0.51,69.2 nM,224 nM,–,–,CC1(C)C=C(n2ccccc2=O)c2cc(S(N)(=O)=O)ccc2O1,77.5%,92.1%
6.91,7.2,0.77,16.2 nM,95.5 nM,–,–,CN(C)S(=O)(=O)c1ccc2c(c1)C(n1ccccc1=O)=CC(C)(C)O2,78.3%,74.1%
7.25,7.98,0.99,16.2 nM,158 nM,–,–,CC1(C)C=C(n2ccccc2=O)c2cc(C#N)ccc2O1 [BIMAKALIM],92.3%,84.2%
7.18,7.26,0.89,17.8 nM,138 nM,–,–,CNS(=O)(=O)c1ccc2c(c1)C(n1ccccc1=O)=CC(C)(C)O2,85.8%,83%
–,–,0.82,2 nM,13.2 nM,–,–,[2H]c1c([2H])c([2H])c(NS(=O)(=O)c2ccc3c(c2)C(n2ccccc2=O)=CC(C)(C)O3)c([2H])c1[2H],82.5%,88%
7.83,–,1.1,16.2 nM,204 nM,–,–,CC1(C)C=C(n2ccccc2=O)c2cc(S(=O)(=O)N=[N+]=[N-])ccc2O1,88.3%,77.2%
6.86,7.19,1.02,17.4 nM,182 nM,–,–,CC1(C)C=C(n2ccccc2=O)c2cc(S(=O)(=O)c3ccccc3)ccc2O1,79.3%,88.1%
7.78,8.55,0.72,2.51 nM,13.2 nM,–,–,CC1(C)C=C(n2ccccc2=O)c2cc(S(=O)(=O)Oc3ccccc3)ccc2O1,67.9%,86.7%
7.83,8.05,0.66,3.09 nM,–,8.13,7.73,CC1(C)C=C(n2ccccc2=O)c2cc(S(=O)(=O)Nc3ccccc3)ccc2O1,63.6%,84.5%
6.7,7,0.88,56.2 nM,–,–,–,CCNS(=O)(=O)c1ccc2c(c1)C(n1ccccc1=O)=CC(C)(C)O2,72.4%,87%
